From ChEMBL document CHEMBL3804803, “Pyrrolopyrimidine Derivatives as Novel Inhibitors of Multidrug Resistance-Associated Protein 1 (MRP1, ABCC1)” (J Med Chem, 2016)

Tests used:
[1] = target: T1, Multidrug resistance-associated protein 1 (Homo sapiens, UniProt P33527); assay: Inhibition of MRP1 in human H69AR cells assessed as daunorubicin accumulation preincubated for 15 mins measured after 180 mins by flow cytometry; format: cell-based
Procedure, shortened: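 H69 AR cells, about 60,000 per well in culture medium. Preincubated 15 min with compound diluted in unsupplemented medium, then daunorubicin added (20 µL of 30 µM solution). Held 180 min at 37 °C, 5% CO2, protected from light, to reach steady state. Cells resuspended; flow cytometry with 488 nm excitation, FL3 ≥670 nm. IC50 from four-parameter logistic with variable Hill slope; ≥3 independent experiments in duplicate.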

[2] = target: T2, Broad substrate specificity ATP-binding cassette transporter ABCG2 (Homo sapiens, UniProt Q9UNQ0); assay: Inhibition of BCRP (unknown origin) expressed in MDCK2 cells assessed as pheophorbide A accumulation preincubated for 20 mins measured after 120 mins by flow cytometry; format: cell-based, MDCK-II
T2 sequence (Q9UNQ0 whole entry): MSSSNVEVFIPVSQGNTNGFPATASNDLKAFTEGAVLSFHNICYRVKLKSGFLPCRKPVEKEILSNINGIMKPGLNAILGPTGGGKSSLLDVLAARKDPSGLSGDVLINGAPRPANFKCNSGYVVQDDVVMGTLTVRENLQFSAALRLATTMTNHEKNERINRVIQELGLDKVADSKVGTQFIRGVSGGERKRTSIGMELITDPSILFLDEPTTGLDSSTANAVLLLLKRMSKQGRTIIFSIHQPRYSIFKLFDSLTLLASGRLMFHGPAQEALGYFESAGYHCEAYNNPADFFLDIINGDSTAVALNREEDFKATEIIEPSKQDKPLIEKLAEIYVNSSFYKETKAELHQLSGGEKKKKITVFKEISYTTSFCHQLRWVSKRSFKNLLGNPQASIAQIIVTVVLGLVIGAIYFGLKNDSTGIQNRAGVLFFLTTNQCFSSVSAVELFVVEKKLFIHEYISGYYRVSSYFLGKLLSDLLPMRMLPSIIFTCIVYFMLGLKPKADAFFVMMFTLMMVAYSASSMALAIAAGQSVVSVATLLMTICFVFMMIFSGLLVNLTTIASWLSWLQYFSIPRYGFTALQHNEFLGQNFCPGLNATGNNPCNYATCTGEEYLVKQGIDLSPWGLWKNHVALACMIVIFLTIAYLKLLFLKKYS
Procedure, shortened: (§1)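 MDCK II BCRP cells (GFP detected in FL1 to monitor BCRP expression), about 45,000 per well. Preincubated 20 min at 37 °C, 5% CO2 with compound (1–100 µM solutions, 20 µL into 200 µL final volume). Pheophorbide A added (20 µL of 5 µM solution) for 120 min to reach steady state. Cells resuspended, then flow cytometry: 488 nm excitation, FL3 ≥670 nm. […] The four-parameter logistic top was constrained to Ko143; ≥3 experiments in duplicate.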

Homo sapiens = species: Homo sapiens; assay: Inhibition of P-gp (unknown origin) at 10 uM after 30 mins by calcein AM accumulation assay
BCRP (ABCG2) = target: T3, BCRP (ABCG2) (Homo sapiens, UniProt Q9UNQ0); assay: Inhibition of BCRP (unknown origin) expressed in MDCK2 cells assessed as pheophorbide A accumulation at 10 uM preincubated for 20 mins measured after 120 mins by flow cytometry; format: cell-based, MDCK-II; details: MDCK2 cells expressing BCRP, probe pheophorbide A; procedure, shortened: as §1
T3 sequence (Q9UNQ0 whole entry): T2 sequence (Q9UNQ0 whole entry)

[3] = Cytotoxicity against human H69AR cells overexpressing MRP1 assessed as reduction in cell viability at 10 uM after 72 hrs by MTT assay; format: cell-based; details: for Activity: h69ar, 72 h, 10 µM
Procedure, shortened: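 H69 AR cells, about 20,000 per well, 72 h at 37 °C in humidified CO2 with compound at 10 µM. MTT (5 mg/mL, 20 µL) added for 1 h, then DMSO solubilization and absorbance 570 nm with 690 nm background. Viability scaled between plain medium (100%) and 10% DMSO (0%). ≥3 independent experiments in duplicate.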

[4] = Cytotoxicity against human H69AR cells overexpressing MRP1 assessed as growth inhibition after 72 hrs by MTT assay; format: cell-based
Procedure, shortened: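 H69 AR cells, about 20,000 per well, exposed 72 h at 37 °C in humidified CO2 to test compound diluted in culture medium (100 nM to 100 µM solutions, 20 µL added to 180 µL cells). Then MTT (5 mg/mL, 20 µL) for 1 h, formazan taken up in DMSO, absorbance 570 nm minus 690 nm. Plain medium set 100% viability, 10% DMSO 0%. GI50 from variable-slope nonlinear fit; ≥3 independent experiments in duplicate.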

[5] = target: T1, Multidrug resistance-associated protein 1; details: h69ar, 72 h, 1 µM
[6] = target: T1, Multidrug resistance-associated protein 1; details: h69ar, 72 h, 5 µM
[7] = target: T1, Multidrug resistance-associated protein 1; details: h69ar, 72 h, 10 µM
[8] = target: T1, Multidrug resistance-associated protein 1; assay: Inhibition of MRP1 in human H69AR cells incubated for 20 mins measured every 60 seconds by calcein-AM accumulation assay
[9] = Inhibition of P-gp in human A2780/ADR cells after 30 mins by calcein AM accumulation assay; format: cell-based; details: 0.5 h
[10] = target: T1, Multidrug resistance-associated protein 1; assay: Inhibition of MRP1 in human H69AR cells incubated for 20 mins measured […] by calcein-AM accumulation assay; format: cell-based
Procedure, shortened: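 H69 AR cells, about 60,000 per well in Krebs-HEPES buffer pH 7.4. Incubated 20 min at 37 °C, 5% CO2 with compound (100 nM–100 µM solutions, 20 µL in 200 µL final volume). Calcein AM then added (20 µL of 3.125 µM). Fluorescence (ex 485/em 520 nm, 37 °C) read every 60 s. Slope between min 5 and 30 plotted against log concentration; four-parameter logistic fit; ≥3 experiments in duplicate.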

[11] = target: T1, Multidrug resistance-associated protein 1; assay: Inhibition of MRP1 in daunorubicin resistant human H69AR cells assessed as potentiation of daunorubicin-induced growth inhibition at 1 to 10 uM after 72 hrs by MTT assay relative to control; format: cell-based

T1 sequence (P33527 whole entry): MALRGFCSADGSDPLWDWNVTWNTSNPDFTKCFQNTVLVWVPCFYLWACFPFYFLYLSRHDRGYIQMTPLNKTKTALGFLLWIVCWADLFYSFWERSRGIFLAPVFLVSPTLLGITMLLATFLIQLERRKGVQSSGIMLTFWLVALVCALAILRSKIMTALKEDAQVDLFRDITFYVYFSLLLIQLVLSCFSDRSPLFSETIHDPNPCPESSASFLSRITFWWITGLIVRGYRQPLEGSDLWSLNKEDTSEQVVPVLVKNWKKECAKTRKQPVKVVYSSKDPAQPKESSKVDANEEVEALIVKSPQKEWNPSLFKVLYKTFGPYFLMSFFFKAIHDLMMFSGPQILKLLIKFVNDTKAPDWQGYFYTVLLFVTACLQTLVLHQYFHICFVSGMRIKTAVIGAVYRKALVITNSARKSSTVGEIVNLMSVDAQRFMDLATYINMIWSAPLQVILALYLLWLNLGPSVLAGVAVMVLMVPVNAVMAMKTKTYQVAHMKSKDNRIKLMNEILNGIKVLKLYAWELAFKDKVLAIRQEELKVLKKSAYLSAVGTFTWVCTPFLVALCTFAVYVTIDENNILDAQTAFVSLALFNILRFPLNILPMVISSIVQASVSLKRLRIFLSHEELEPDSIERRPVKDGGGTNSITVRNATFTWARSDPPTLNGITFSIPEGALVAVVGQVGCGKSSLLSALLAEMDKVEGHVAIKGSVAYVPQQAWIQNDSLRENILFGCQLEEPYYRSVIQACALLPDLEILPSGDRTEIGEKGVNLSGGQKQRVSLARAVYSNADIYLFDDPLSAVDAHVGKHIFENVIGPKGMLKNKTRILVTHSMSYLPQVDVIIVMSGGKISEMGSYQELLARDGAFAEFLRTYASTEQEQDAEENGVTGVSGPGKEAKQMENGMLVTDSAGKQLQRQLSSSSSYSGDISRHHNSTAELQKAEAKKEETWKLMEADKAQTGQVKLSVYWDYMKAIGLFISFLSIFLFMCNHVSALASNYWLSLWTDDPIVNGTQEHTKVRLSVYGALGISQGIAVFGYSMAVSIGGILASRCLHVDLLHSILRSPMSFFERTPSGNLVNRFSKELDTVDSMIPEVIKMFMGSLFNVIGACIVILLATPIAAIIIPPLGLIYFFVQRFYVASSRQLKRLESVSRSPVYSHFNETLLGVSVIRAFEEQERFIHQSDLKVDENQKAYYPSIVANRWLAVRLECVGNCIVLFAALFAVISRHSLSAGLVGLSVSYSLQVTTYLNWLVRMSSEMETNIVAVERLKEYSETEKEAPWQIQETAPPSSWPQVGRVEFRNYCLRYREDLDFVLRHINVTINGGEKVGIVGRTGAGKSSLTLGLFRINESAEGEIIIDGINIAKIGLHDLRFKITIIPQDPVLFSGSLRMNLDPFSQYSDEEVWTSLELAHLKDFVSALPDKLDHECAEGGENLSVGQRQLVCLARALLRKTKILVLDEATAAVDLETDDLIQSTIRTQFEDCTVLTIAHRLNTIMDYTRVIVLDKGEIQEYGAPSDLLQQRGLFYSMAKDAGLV

SMILES	IC50 [1] [nM]	IC50 [2] [nM]	inhibition (Homo sapiens) [%]	inhibition at 2 h, 10 µM (BCRP (ABCG2)) [%]	IC50 [8] [nM]	IC50 [9] [nM]	IC50 [10] [nM]	Activity [3]	GI50 at 72 h [4] [nM]	GI50 [5] [nM]	GI50 [6] [nM]	GI50 [7] [nM]	cytotoxicity at 72 h, 10 µM ([3]; H69AR cells overexpressing MRP1, read-out: INH) [%]	fold change (FC) [11]
N#Cc1c2n(c3c(NCCCc4ccccc4)ncnc13)CCCC2	2840	6070	> 25	> 25	2500	–	–	Non-toxic	132000	2410	751	450	–	–
N#Cc1cn(Cc2ccccc2)c2c(N3CCN(CCc4ccccc4)CC3)ncnc12	623	–	> 25	< 25	1000	10600	–	–	–	–	–	–	–	–
N#Cc1c2n(c3c(N4CCN(c5ccccc5)CC4)ncnc13)CCCCC2	15100	–	> 25	> 25	–	–	8980	–	–	–	–	–	–	–
CCn1cc(C#N)c2ncnc(N3CCN(CCc4ccccc4)CC3)c21	789	–	> 25	< 25	1060	–	–	–	–	–	–	–	–	–
N#Cc1cn(Cc2ccccc2)c2c(N3CCN(Cc4ccccc4)CC3)ncnc12	876	–	> 25	< 25	2770	–	–	–	–	–	–	–	–	–
N#Cc1c2n(c3c(N4CCN(CCc5ccccc5)CC4)ncnc13)CCCC2	197	8190	> 25	> 25	370	18800	–	Non-toxic	39900	–	–	–	–	–
N#Cc1c2n(c3c(N4CCN(C(c5ccccc5)c5ccccc5)CC4)ncnc13)CCCCC2	1010	8710	> 25	> 25	–	28600	1950	–	–	–	–	–	–	–
N#Cc1cn(CCc2ccccc2)c2c(N3CCN(CCc4ccccc4)CC3)ncnc12	1120	–	> 25	< 25	1020	32500	–	–	–	–	–	–	–	–
N#Cc1cn(-c2ccccc2)c2c(N3CCN(CCc4ccccc4)CC3)ncnc12	340	–	> 25	< 25	750	6820	–	–	23600	–	–	–	40	–
N#Cc1c2n(c3c(Nc4ccccc4)ncnc13)CCCC2	9410	7680	> 25	> 25	14200	–	–	–	–	–	–	–	–	–
N#Cc1c2n(c3c(N4CCNCC4)ncnc13)CCCC2	10800	–	> 25	> 25	27300	–	–	Non-toxic	60600	2940	2480	1830	–	–
CN1CCN(c2ncnc3c(C#N)c4n(c23)CCCC4)CC1	2870	4250	> 25	> 25	5060	–	–	–	–	–	–	–	–	–
N#Cc1cn(CCc2ccccc2)c2c(N3CCN(Cc4ccccc4)CC3)ncnc12	983	–	> 25	< 25	910	–	–	–	–	–	–	–	–	–
N#Cc1c2n(c3c(NCCc4ccccc4)ncnc13)CCCC2	4980	–	> 25	> 25	8370	–	–	–	–	–	–	–	–	–
N#Cc1cn(CCCc2ccccc2)c2c(N3CCN(Cc4ccccc4)CC3)ncnc12	2360	–	> 25	< 25	3150	–	–	–	–	–	–	–	–	–
N#Cc1c2n(c3c(NCc4ccccc4)ncnc13)CCCC2	8800	15800	> 25	> 25	14200	–	–	–	–	–	–	–	–	–
Cn1cc(C#N)c2ncnc(N3CCN(CCc4ccccc4)CC3)c21	700	–	> 25	< 25	714	–	–	–	–	–	–	–	–	–

Further molecules by falling IC50 [1], results first:

IC50 [1] [nM]	IC50 [2] [nM]	inhibition (Homo sapiens) [%]	inhibition at 2 h, 10 µM (BCRP (ABCG2)) [%]	IC50 [8] [nM]	IC50 [9] [nM]	IC50 [10] [nM]	SMILES	Activity [3]	GI50 at 72 h [4] [nM]	GI50 [5] [nM]	GI50 [6] [nM]	GI50 [7] [nM]	cytotoxicity at 72 h, 10 µM ([3]; H69AR cells overexpressing MRP1, read-out: INH) [%]	fold change (FC) [11]
2900	5910	> 25	> 25	2560	–	–	N#Cc1c2n(c3c(N4CCN(c5ccccc5)CC4)ncnc13)CCCC2	–	–	–	–	–	–	–
1240	–	> 25	< 25	821	–	–	CC(C)n1cc(C#N)c2ncnc(N3CCN(CCc4ccccc4)CC3)c21	–	–	–	–	–	–	–
1070	14300	> 25	> 25	1620	–	–	N#Cc1c2n(c3c(N4CCN(C(c5ccccc5)c5ccccc5)CC4)ncnc13)CCCC2	–	–	–	–	–	–	–
866	–	> 25	< 25	1220	–	–	N#Cc1cn(-c2ccccc2)c2c(N3CCN(Cc4ccccc4)CC3)ncnc12	–	–	–	–	–	–	–
643	9940	> 25	> 25	–	19200	833	N#Cc1c2n(c3c(N4CCN(CCc5ccccc5)CC4)ncnc13)CCCCC2	Non-toxic	79800	–	–	–	–	–
636	8240	> 25	> 25	671	32300	–	N#Cc1c2n(c3c(N4CCN(Cc5ccccc5)CC4)ncnc13)CCCC2	–	–	–	–	–	–	–
586	–	> 25	< 25	956	–	–	N#Cc1cn(CCCc2ccccc2)c2c(N3CCN(CCc4ccccc4)CC3)ncnc12	–	–	–	–	–	–	–
418	–	> 25	< 25	543	41900	–	CCCn1cc(C#N)c2ncnc(N3CCN(CCc4ccccc4)CC3)c21	–	–	–	–	–	–	–
200	–	> 25	< 25	247	–	–	N#Cc1cn(C2CC2)c2c(N3CCN(CCc4ccccc4)CC3)ncnc12	Non-toxic	36000	–	–	–	–	10
